This note sets out measurements from ChEMBL document CHEMBL3593206, “SAR Studies of Exosite-Binding Substrate-Selective Inhibitors of A Disintegrin And Metalloprotease 17 (ADAM17) and Application as Selective in Vitro Probes” (J Med Chem, 2015).

Assay [1] has as its target T1, Disintegrin and metalloproteinase domain-containing protein 10 (Homo sapiens, UniProt O14672).
T1 sequence (O14672 whole entry): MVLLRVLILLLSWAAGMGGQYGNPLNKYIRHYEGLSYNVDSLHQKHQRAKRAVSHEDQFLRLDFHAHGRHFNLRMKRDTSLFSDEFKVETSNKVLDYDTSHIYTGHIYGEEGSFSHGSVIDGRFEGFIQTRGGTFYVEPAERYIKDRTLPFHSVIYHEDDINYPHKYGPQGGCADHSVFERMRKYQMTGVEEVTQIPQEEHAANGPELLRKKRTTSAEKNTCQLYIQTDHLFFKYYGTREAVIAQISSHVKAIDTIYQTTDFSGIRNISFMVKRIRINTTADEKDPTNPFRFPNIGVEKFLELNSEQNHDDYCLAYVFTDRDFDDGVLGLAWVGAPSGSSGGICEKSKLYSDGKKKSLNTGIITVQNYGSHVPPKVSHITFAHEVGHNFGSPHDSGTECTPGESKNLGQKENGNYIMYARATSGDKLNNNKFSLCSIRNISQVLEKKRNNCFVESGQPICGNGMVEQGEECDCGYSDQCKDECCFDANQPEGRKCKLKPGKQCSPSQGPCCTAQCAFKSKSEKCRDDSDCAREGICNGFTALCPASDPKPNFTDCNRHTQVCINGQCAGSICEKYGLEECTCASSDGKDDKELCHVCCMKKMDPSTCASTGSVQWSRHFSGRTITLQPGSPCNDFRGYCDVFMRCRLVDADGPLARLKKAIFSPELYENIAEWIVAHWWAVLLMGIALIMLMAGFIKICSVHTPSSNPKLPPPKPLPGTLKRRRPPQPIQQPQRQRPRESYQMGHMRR
The experiment in a line: Inhibition of ADAM10 (unknown origin) preincubated for 30 mins followed by substrate addition measured every 30 mins for 2 hrs by fluorescence assay. Put shortly:
(§1)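 Enzyme at 30 nM (3× solution) in 10 mM Hepes, 0.001% Brij-35, pH 7.5. Inhibitor series of 10 points, 1:3, from 300 μM, preincubated 30 min at RT. Glycosylated substrate added from a 30 μM 3× solution. Fluorescence (ex 360/em 460 nm) read every 30 min for 2 h. Inhibition taken from hydrolysis rates against substrate-only and substrate-plus-enzyme wells.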

For assay [2], the target named is T2, Disintegrin and metalloproteinase domain-containing protein 17 (Homo sapiens, UniProt P78536). Description: Inhibition of ADAM17 (unknown origin) preincubated for 30 mins followed by substrate addition measured every 30 mins for 2 hrs by fluorescence assay. Put shortly: as §1
T2 sequence (P78536 whole entry, the tested form may be a part): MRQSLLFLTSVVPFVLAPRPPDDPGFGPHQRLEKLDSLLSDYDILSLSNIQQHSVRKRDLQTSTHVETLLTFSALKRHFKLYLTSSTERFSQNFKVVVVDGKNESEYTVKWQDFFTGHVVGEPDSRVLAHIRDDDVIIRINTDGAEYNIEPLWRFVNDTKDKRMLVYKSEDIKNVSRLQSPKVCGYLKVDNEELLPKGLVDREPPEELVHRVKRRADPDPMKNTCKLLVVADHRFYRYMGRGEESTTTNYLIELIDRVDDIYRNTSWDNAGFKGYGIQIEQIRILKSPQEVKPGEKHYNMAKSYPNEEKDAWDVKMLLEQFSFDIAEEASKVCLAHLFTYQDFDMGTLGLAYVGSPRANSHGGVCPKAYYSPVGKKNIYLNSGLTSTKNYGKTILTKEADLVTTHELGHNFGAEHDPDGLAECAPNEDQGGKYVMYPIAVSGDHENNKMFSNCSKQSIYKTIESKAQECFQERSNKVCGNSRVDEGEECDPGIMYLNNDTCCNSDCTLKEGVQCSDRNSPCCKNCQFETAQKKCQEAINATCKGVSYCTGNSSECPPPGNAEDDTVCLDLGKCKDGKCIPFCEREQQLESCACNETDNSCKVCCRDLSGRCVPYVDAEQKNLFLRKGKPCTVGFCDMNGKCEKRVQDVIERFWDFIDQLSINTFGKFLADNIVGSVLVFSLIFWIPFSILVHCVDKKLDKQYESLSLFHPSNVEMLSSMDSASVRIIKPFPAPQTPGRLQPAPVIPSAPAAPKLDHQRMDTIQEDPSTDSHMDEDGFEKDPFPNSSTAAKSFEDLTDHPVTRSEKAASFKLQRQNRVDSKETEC
The target of assay [3] is Matrix metalloproteinase-9 (Homo sapiens, UniProt P14780). Description: Inhibition of MMP9 (unknown origin) using Mca-KLPGL-Dnp-AR as substrate at 100 uM preincubated for 30 mins followed by substrate addition measured after 1 hr by fluorescence assay relative to control. Put shortly:
(§2)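 Inhibitor as 10-point 1:3 dilutions from 300 μM, 30 min at RT. Substrate added from a 30 μM 3× solution. Single fluorescence read (ex 324/em 393 nm) after 1 h at RT.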

For assay [4], the target named is T2, Disintegrin and metalloproteinase domain-containing protein 17. Description: Inhibition of ADAM17 in human THP1 cells assessed as inhibition of LPS-stimulated TNFalpha cleavage at 25 uM after 1 hr by AlphaScreen assay relative to control. The assay is classed as cell-based. Conditions: THP-1. Put shortly: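 THP-1 cells grown in RPMI 1640 with 10% FBS and 0.05 mM 2-mercaptoethanol; 3000 cells per well. Compound given in 3% DMSO for 1 h, then LPS added (1 μg/mL final) and cells incubated overnight at 37 °C. TNFα detected by AlphaScreen using anti-TNFα acceptor beads and streptavidin donor beads, each step 1 h in the dark at RT.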

Assay [5] has the same target. Description: Inhibition of ADAM17 in human A549 cells assessed as inhibition of PMA-stimulated heregulin shedding at 40 uM incubated for 1 hr followed by PMA stimulation measured after 1 hr. Format: cell-based. Put shortly: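 Heregulin shedding in A549 cells, with all compounds tested at 40 μM.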
The target in another assay is Neutrophil collagenase (Homo sapiens, UniProt P22894). Description: Inhibition of MMP8 (unknown origin) using Mca-KLPGL-Dnp-AR as substrate at 100 uM preincubated for 30 mins followed by substrate addition measured after 1 hr by fluorescence assay relative to control. Put shortly:
as §2

Assay [6] deals with 72 kDa type IV collagenase (Homo sapiens, UniProt P08253). Description: Inhibition of MMP2 (unknown origin) using Mca-KLPGL-Dnp-AR as substrate at 100 uM preincubated for 30 mins followed by substrate addition measured after 1 hr by fluorescence assay relative to control. A digest of the protocol: as §2
Sequence of 72 kDa type IV collagenase (P08253 110-660 limits assumed): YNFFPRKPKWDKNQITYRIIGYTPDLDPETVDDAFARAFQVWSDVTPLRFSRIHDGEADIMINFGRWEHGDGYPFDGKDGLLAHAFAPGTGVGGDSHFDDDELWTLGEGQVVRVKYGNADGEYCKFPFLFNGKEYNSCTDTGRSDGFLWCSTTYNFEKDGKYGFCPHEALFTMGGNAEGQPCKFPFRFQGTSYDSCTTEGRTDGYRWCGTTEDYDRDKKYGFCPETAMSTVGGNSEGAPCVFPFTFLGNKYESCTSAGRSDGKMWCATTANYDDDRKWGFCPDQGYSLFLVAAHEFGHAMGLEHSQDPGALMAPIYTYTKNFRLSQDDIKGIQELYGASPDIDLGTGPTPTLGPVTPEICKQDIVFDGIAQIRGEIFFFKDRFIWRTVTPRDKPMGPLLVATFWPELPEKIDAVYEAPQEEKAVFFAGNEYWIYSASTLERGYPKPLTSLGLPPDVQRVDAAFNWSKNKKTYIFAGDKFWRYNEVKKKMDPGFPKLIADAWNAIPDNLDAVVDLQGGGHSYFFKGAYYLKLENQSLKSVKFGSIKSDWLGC
Assay [7] deals with T3, Disintegrin and metalloproteinase domain-containing protein 10 (Homo sapiens) (UniProt O14672).
T3 sequence (whole entry): T1 sequence (O14672 whole entry)
Description: Inhibition of ADAM10 (unknown origin) at 100 uM preincubated for 30 mins followed by substrate addition measured every 30 mins for 2 hrs by fluorescence assay relative to control. A digest of the protocol: as §1

Assay [8] concerns the target T3, Disintegrin and metalloproteinase domain-containing protein 10 (Homo sapiens). Description: Inhibition of ADAM10 in human A549 cells assessed as inhibition of betacellulin shedding at 40 uM after 1 hr by ELISA. The assay is classed as cell-based. Put shortly:
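A549 cells were tested for betacellulin shedding at 40 μM, with Marimastat at 10 μM as control.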
(In an ELISA, binding on a coated surface is turned into a signal by an enzyme label.)

In assay [9] the target is T2, Disintegrin and metalloproteinase domain-containing protein 17. The experiment in a line: Inhibition of ADAM17 in human A549 cells assessed as effect on PMA-stimulated TGFalpha shedding up to 100 uM preincubated for 1 hr followed by PMA stimulation measured after 1 hr by ELISA. The assay is classed as cell-based. A digest of the protocol: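 TGFα shedding from PMA-treated A549 cells tested up to 100 μM. Marimastat at 10 μM served as control, with a non-PMA-treated control included; soluble TGFα measured in the supernatant.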

Assay [10] has as its target Matrix metalloproteinase-14 (Homo sapiens, UniProt P50281). The experiment in a line: Inhibition of MMP14 (unknown origin) using Mca-KLPGL-Dnp-AR as substrate at 100 uM preincubated for 30 mins followed by substrate addition measured after 1 hr by fluorescence assay relative to control.
Assay [11] deals with T2, Disintegrin and metalloproteinase domain-containing protein 17. The experiment in a line: Inhibition of ADAM17 (unknown origin) at 100 uM preincubated for 30 mins followed by substrate addition measured every 30 mins for 2 hrs by fluorescence assay relative to control. Put shortly: as §1

SMILES strings stand for the structures. Some results are limits rather than exact numbers.

Sequence of Matrix metalloproteinase-9 (P14780 whole entry): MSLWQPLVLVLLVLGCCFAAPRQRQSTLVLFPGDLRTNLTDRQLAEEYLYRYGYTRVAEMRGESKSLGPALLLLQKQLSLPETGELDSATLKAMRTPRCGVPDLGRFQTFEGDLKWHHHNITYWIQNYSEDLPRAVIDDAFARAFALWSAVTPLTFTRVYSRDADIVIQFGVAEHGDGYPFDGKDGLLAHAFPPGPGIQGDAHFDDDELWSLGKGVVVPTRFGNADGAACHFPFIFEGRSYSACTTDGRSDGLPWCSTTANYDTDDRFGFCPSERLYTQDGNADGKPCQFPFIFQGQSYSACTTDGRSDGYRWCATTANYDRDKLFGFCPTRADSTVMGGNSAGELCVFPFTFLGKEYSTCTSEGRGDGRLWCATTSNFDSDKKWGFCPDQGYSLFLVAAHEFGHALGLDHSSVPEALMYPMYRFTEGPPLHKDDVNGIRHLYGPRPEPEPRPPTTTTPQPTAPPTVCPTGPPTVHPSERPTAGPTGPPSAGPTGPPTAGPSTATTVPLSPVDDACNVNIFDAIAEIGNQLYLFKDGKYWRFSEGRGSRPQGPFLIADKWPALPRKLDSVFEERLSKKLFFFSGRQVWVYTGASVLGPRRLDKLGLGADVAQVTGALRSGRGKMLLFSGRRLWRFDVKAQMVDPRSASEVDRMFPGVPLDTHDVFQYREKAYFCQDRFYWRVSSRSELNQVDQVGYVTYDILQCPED
Sequence of Neutrophil collagenase (P22894 101-467 limits assumed): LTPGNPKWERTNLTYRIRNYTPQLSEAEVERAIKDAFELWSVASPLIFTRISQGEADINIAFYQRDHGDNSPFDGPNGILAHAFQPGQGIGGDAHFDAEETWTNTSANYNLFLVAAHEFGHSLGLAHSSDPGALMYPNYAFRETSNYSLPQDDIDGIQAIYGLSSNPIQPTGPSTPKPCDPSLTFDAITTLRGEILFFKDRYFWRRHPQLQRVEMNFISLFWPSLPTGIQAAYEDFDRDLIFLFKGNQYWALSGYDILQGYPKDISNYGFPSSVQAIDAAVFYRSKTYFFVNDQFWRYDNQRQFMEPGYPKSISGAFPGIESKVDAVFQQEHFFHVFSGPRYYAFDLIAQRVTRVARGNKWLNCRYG

With `O=C1NC[C@@H](Cc2ccc3ccccc3c2)N(C[C@@H]2CCCN2C[C@H](Cc2ccc(O)cc2)N2C[C@H](Cc3ccc(O)cc3)N(CCC34CC5CC(CC(C5)C3)C4)C(=O)C2=O)C1=O`, the IC50 (usually the concentration that inhibits the measured activity by half) is greater than 100 µM in assay [1] and 8.1 µM in [2].
On the same counts, the results for `O=C1NC[C@@H](Cc2ccc3ccccc3c2)N(C[C@@H]2CCCN2C[C@H](Cc2ccc(O)cc2)N2C[C@@H](Cc3ccc4ccccc4c3)N(CCC34CC5CC(CC(C5)C3)C4)C(=O)C2=O)C1=O` are greater than 100 µM and 5.7 µM.
The matching figures for `CCC[C@H]1CNC(=O)C(=O)N1C[C@@H]1CCCN1C[C@H](Cc1ccc(O)cc1)N1C[C@H](Cc2ccc(O)cc2)N(CC(CC)c2ccccc2)C(=O)C1=O` (stereo not given in full): greater than 100 µM and 15 µM.
On the same counts, the results for `O=C1NC[C@@H](Cc2ccc3ccccc3c2)N(C[C@@H]2CCCN2C[C@H](Cc2ccc(O)cc2)N2C[C@H](Cc3ccc4ccccc4c3)N(CCC34CC5CC(CC(C5)C3)C4)C(=O)C2=O)C1=O` are greater than 100 µM and 8.4 µM.
Consider `CCC[C@H]1CNC(=O)C(=O)N1C[C@@H]1CCCN1C[C@H](Cc1ccc(O)cc1)N1C[C@@H](Cc2ccc(O)cc2)N(CCC23CC4CC(CC(C4)C2)C3)C(=O)C1=O`, for which the values for the IC50 in assay [1] and in assay [2] were greater than 100 µM and 5.4 µM, respectively.
Consider `CCC[C@H]1CNC(=O)C(=O)N1C[C@@H]1CCCN1C[C@H](Cc1ccc(O)cc1)N1C[C@H](Cc2ccc(O)cc2)N(CC2CCCCC2)C(=O)C1=O`, for which the IC50 in [1] is greater than 100 µM; in assay [2] it was 29 µM.
`O=C1NCC(Cc2ccccc2)N(C[C@@H]2CCCN2C[C@@H](CC2CCCCC2)N2C[C@H](Cc3ccccc3)N(CCc3ccccc3)C(=O)C2=O)C1=O` (single isomer, unassigned): the inhibition (as a rule, how much of the control response was suppressed) in assay [3] came out at 0%; in assay [4], 0%; in [5] it was 34%; on Neutrophil collagenase, 0%; in [6], 0%; in assay [7] it was 0%. In addition, the inhibition came to 0% in assay [8], 0% in [9], 0% in assay [10] and 100% in [11].
As for `CCC[C@H]1CNC(=O)C(=O)N1C[C@@H]1CCCN1C[C@H](Cc1ccc(O)cc1)N1C[C@H](Cc2ccc(O)cc2)N(CC23CC4CC(CC(C4)C2)C3)C(=O)C1=O`, the half-inhibitory concentration (IC50) in [1] was greater than 100 µM; in assay [2] it was 10 µM.
Regarding `CCC[C@H]1CNC(=O)C(=O)N1C[C@@H]1CCCN1C[C@H](Cc1ccc(O)cc1)N1C[C@H](Cc2ccc(O)cc2)N(CC2CCC2)C(=O)C1=O`, the IC50 in assay [1] was greater than 100 µM; in [2], 94 µM.
The matching figures for `CCC[C@H]1CNC(=O)C(=O)N1C[C@@H]1CCCN1C[C@H](Cc1ccc(O)cc1)N1C[C@H](Cc2ccc(O)cc2)N(CC2CCCC2)C(=O)C1=O`: greater than 100 µM and 35 µM.
Regarding `CCCC[C@H]1CN([C@@H](Cc2ccc(O)cc2)CN2CCC[C@H]2CN2C(=O)C(=O)NC[C@@H]2CCC)C(=O)C(=O)N1CCC12CC3CC(CC(C3)C1)C2`, the IC50 in [1] was greater than 100 µM; in assay [2], 6.5 µM.
The matching figures for `CCC[C@H]1CNC(=O)C(=O)N1C[C@@H]1CCCN1C[C@H](Cc1ccc(O)cc1)N1C[C@H](Cc2ccc(O)cc2)N(CCC23CC4CC(CC(C4)C2)C3)C(=O)C1=O`: greater than 100 µM and 5.9 µM.
On the same counts, the results for `CCC[C@H]1CNC(=O)C(=O)N1C[C@@H]1CCCN1C[C@H](Cc1ccc(O)cc1)N1C[C@@H](Cc2ccc3ccccc3c2)N(CCC23CC4CC(CC(C4)C2)C3)C(=O)C1=O` are greater than 100 µM and 7.9 µM.
The matching figures for `CCC[C@H]1CNC(=O)C(=O)N1C[C@@H]1CCCN1C[C@H](Cc1ccc(O)cc1)N1C[C@H](Cc2ccc(O)cc2)N(CC2CCC(C(C)(C)C)CC2)C(=O)C1=O` (stereo not given in full): greater than 100 µM and 10 µM.
Take `CCC[C@H]1CNC(=O)C(=O)N1C[C@@H]1CCCN1C[C@H](Cc1ccc(O)cc1)N1C[C@H](Cc2ccc3ccccc3c2)N(CCC23CC4CC(CC(C4)C2)C3)C(=O)C1=O`: the half-maximal inhibitory concentration (IC50) in assay [1] was greater than 100 µM; in [2], 10 µM.
Turning to `O=C1NC[C@@H](Cc2ccc3ccccc3c2)N(C[C@@H]2CCCN2C[C@H](Cc2ccc(O)cc2)N2C[C@@H](Cc3ccc(O)cc3)N(CCC34CC5CC(CC(C5)C3)C4)C(=O)C2=O)C1=O`, the figures for the IC50 in assay [1] and in [2] were greater than 100 µM and 15 µM, respectively.
